A selection: hits, their analogues and other compounds. The true share with any hit is near 2.1%.
C2C12 statin = suppressors of statin myotoxicity in C2C12 myotubes, primary screen, cell-based, single point, plate reader; C2C12 myotubes + simvastatin, ATP luminescence, 48 h; scaled: DMSO 0, geranylgeraniol control 100; rescue of ATP level, % at 7.49 µM; AID 602340, 2012; actives 0.78% (n = 330,000);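 active = mean ATP rescue above about 67%, or every replicate alone reaching that limit, limit read from the data, passing the limit was not always enough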;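 also: myotubes were challenged with 10 µM simvastatin during compound exposure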
ASAP1 inh = inhibitors of human ASAP1 ArfGAP activity, primary screen, biochemical, fluorescence polarization | ASAP1-stimulated ARF1 GTP hydrolysis, GDP FP detection | inhibition, % at 16.5 µM | actives 0.19% (n = 360,000) | AID 624377, 2012 | Arf-GAP with SH3 domain, ANK repeat and PH domain-containing protein 1 (Homo sapiens), …; in the data active = inhibition above about 25%;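 also: 0% = vehicle with enzyme and substrate and 100% = no enzyme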
SUMO Mot1 rescue = yeast Mot1-301 growth rescue at high temperature, primary screen, SUMOylation pathway inhibitor project, S. cerevisiae, ATP luminescence, 38.5C; growth rescue, % at 18.8 µM; AID 2716, 2010; actives 1% (n = 320,000); S. cerevisiae Mot1-301 growth rescue; percent above DMSO median, 100 means doubled;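 active = every valid replicate shows activation above 250% relative to neutral control wells; inactive = the rest, any valid replicate at or below 250%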;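 also: OY570 slx delta 5 strain wells were the positive control but not used for scaling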
A3A deaminase = APOBEC3A ssDNA deaminase inhibitors, primary screen, selectivity assay for APOBEC3G inhibitor project, biochemical, FAM/TAMRA oligo cleavage fluorescence; AID 493011, 2011; DNA dC->dU-editing enzyme APOBEC-3A (Homo sapiens), P31941; actives 0.41% (n = 330,000); inhibition, % at 20 µM; recombinant A3A, FAM/TAMRA ssDNA deamination fluorescence;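 active = at least 40% inhibition at 20 µM here, with at most 30% in a related deaminase screen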;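 also: plate controls were A3A with DMSO for no effect and wells lacking A3A enzyme for full effect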
Target sequence (P31941 whole entry, looked up): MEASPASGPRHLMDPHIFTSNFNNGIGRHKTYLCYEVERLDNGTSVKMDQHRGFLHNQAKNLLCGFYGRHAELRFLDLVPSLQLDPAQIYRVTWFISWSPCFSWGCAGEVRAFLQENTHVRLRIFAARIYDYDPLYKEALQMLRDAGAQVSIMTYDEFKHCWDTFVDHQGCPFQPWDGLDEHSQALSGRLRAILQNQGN
ARFGAP1 inh = inhibitors of rat ARFGAP1 GAP activity, primary screen, biochemical, fluorescence polarization, GDP tracer | inhibition, % at 16.5 µM | Arfgap1-stimulated ARF1 GTP hydrolysis, GDP FP detection | actives 0.26% (n = 360,000) | ADP-ribosylation factor GTPase-activating protein 1 (Rattus norvegicus), Q62848;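 active = inhibition above a per-plate limit, mean inhibition of low control wells plus 3 SD, cut at about 25% in these data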;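 also: 0% = DMSO wells with enzyme and 100% = wells lacking Arfgap1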
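System: truncated rat Arfgap1 GAP domain / Benchmarks: high control wells lacking Arfgap1, low control full reaction with DMSO / Times: compound-enzyme preincubation 20 min, reaction 120 min, detection 60 min, 25 °C / Repeats: one replicate per compound / Also added: human ARF1(Δ1-17)-GTP substrate / Measured by: Tracer-displacement fluorescence polarization with EDTA stop, 620/688 nm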
A3G deaminase = APOBEC3G DNA deaminase inhibitors, primary screen, biochemical, fluorescence, single-stranded DNA substrate, uHTS; recombinant A3G, ssDNA deamination FAM/TAMRA fluorescence; inhibition, % at 20 µM; actives 0.28% (n = 330,000);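 active = inhibition of at least 40% at 20 µM, with no more than 30% in the related APOBEC3A deaminase screen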;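 also: plate controls were DMSO wells with A3G for no effect and wells lacking A3G enzyme for full effect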
Target sequence (Q9HC16 whole entry, looked up): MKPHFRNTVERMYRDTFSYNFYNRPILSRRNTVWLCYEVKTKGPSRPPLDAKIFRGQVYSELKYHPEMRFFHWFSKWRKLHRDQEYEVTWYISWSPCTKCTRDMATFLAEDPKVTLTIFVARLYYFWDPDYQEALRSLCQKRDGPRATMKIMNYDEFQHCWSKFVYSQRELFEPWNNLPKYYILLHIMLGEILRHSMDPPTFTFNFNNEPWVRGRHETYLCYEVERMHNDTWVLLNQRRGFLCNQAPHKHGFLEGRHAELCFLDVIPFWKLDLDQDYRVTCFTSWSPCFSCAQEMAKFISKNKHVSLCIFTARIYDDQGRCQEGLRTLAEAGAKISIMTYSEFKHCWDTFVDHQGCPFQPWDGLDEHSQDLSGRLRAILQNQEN
Mot1 SUMO dose = growth restoration of Mot1-301 yeast on galactose, dose response, SUMO pathway inhibitor project, whole organism, S. cerevisiae, ATP luminescence, cherry-picked samples | AID 493004, 2010 | 2,300 tested, under 10 active | S. cerevisiae Mot1-301 galactose growth, 24 h; -100 = growth of slx-deleted rescue strain | shares compounds with SUMO Mot1 rescue | growth activity, percent, % at 42 µM;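 active = Signal drops as the depositor expects, and the fitted half-maximal dose is no more than ten times the top valid tested dose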;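 also: more negative values mean stronger growth rescue toward the control strain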
* hit, by the source's call; nt = no result shown; + = active, no number; [ ] = another dose, or the depositor's remark.

SMILES	C2C12 statin	ASAP1 inh	SUMO Mot1 rescue	A3A deaminase	ARFGAP1 inh	A3G deaminase	Mot1 SUMO dose
CC(=O)Nc1ccc(C(=O)NCCCOC(C)C)cc1	1	2	798*	-1	-4	-6	0
CC(C)(C)n1cnc2cc(NC(=O)c3ccc(Cl)cc3)ccc21	2	3	562*	-5	-4	-4	-1
O=[N+]([O-])c1cc([N+](=O)[O-])c2cc3ccccc3nc2c1	21	0	468*	3	0	2	-1
CCN(CC)CCCN1C(=O)C(=O)/C(=C(/O)c2ccccc2)C1c1cc(OC)ccc1OC (stereo not given)	nt	1	685*	-5	-1	-6	0
CCCCCCOC(=O)Cc1c(C)nc(N)[nH]c1=O	1	-6	259	-1	-3	0	nt
COc1ccc(-c2cc(=O)[nH]c3ccccc23)cc1	-8	-5	2	-1	-10	0	nt
COCCN(C(=O)CSc1nnc(-c2ccc(C)cc2)n1N)c1c(N)n(Cc2ccccc2)c(=O)[nH]c1=O	4	-13	516*	32	-2	3	0
COC(=O)c1ccc(CN2CCN(C3CCCCC3)C(CCO)C2)cc1 (stereo not given)	-1	-9	403*	0	-1	-4	-1
CCNC(=O)/C(C#N)=C/c1c(N2CCCCCC2)nc2ccccn2c1=O	3	-2	748*	-3	-6	-6	0
CC(=O)N(C)C[C@H]1Oc2cc(-c3ccc(C#N)cc3)ccc2S(=O)(=O)N([C@H](C)CO)C[C@H]1C	-5	nt	nt	nt	nt	nt	nt
CCCNc1nc2ccccc2c(=O)[nH]1	-5	2	543*	-2	7	-7	0
CO[C@@H]1CN(C)C(=O)c2ccc(NC(=O)Nc3ccc4c(c3)OCO4)cc2OC[C@@H](C)N(C)C[C@H]1C	-9	nt	nt	nt	nt	nt	nt
COc1ccc(CN(CCCN2CCOCC2)S(=O)(=O)N(C)C)cc1OC	-5	-5	8	-4	-3	-6	nt
COC(=O)C1CCN(S(=O)(=O)Cc2ccccc2)CC1	20	-2	689*	-3	3	-4	0
COc1ccccc1NC(=O)c1nn(C)cc1Br	-6	8	669*	-3	-5	-6	-1
Cc1ccccc1C(=O)Nc1nnc(-c2ccc(C(C)(C)C)cc2)s1	nt	10	8	-4	-2	-8	nt
CC(=O)Nc1sc2c(c1C(c1ccc(F)cc1)N1CCOCC1)CCCC2 (stereo not given)	28	18	385*	-3	16	-1	0
COc1ccc(NC(=O)Nc2cccc3c2O[C@@H](CN(C)Cc2ccc(C(F)(F)F)cc2)[C@@H](C)CN([C@@H](C)CO)C3=O)cc1	60	nt	nt	nt	nt	nt	nt
CC(=O)N1CCc2cc(S(=O)(=O)Nc3ccc(C)cc3C)ccc21	-5	5	-13	-2	-6	-4	nt
Cn1c(=O)nc2n(Cc3ccccc3)c3ccccc3cc-2c1=O	nt	0	417*	15	5	10	-1
CC12CCC(=O)N1C(C(=O)Nc1ccccc1F)CS2 (stereo not given)	4	-5	793*	2	-3	-3	1
CCCNC(=O)C[C@@H]1CC[C@@H]2[C@@H](COc3ccc(NC(=O)c4cccc(C(F)(F)F)c4)cc3C(=O)N2C)O1	-18	nt	nt	nt	nt	nt	nt
COc1ccc(/C=N/n2c(-c3ccccc3)n[nH]c2=S)cc1	3	-4	2	-4	4	27	nt
CO[C@@H]1CN(C)C(=O)c2cc(NC(=O)Nc3cc(F)ccc3F)ccc2OC[C@H](C)N(C(=O)c2cnccn2)C[C@H]1C	-7	nt	nt	nt	nt	nt	nt
Cc1sc(NC(=O)c2ccc(F)cc2)c(CN2CCCCCC2)c1C	0	0	497*	5	2	-3	1
SMILES	C2C12 statin	ASAP1 inh	SUMO Mot1 rescue	A3A deaminase	ARFGAP1 inh	A3G deaminase	Mot1 SUMO dose
O=C1Nc2ccccc2/C1=C/c1ccc([N+](=O)[O-])cc1	nt	11	477*	-3	2	-6	0
Cc1n[nH]c(=O)c2c(NC(=O)COC(=O)Cc3ccc(Cl)cc3Cl)oc(C)c12	6	3	535*	1	-2	-4	0[21 µM]
CCOC(=O)c1ccc(CNC(=O)Cn2nnc(-c3ccc(C)cc3)n2)o1	7	-10	+	-1	-12	-3	1
CCOC(=O)C1CCN(C(=O)COc2ccc(S(=O)(=O)N3CCOCC3)cc2C)CC1	-9	2	718*	0	10	-5	0
C[C@H](O)C#Cc1ccc2c(c1)O[C@@H](CN(C)C(=O)c1ccccc1)[C@H](C)CN([C@@H](C)CO)S2(=O)=O	-6	nt	nt	nt	nt	nt	nt
CCCCNC(=O)N1CCC(CCC(=O)N(C)Cc2ccccc2)CC1	10	18	375*	-2	7	-4	-1
CCCN(C)C[C@H]1OCCCC[C@H](C)Oc2ccc(N(C)C)cc2C(=O)N([C@H](C)CO)C[C@H]1C	-37	nt	nt	nt	nt	nt	nt
C[C@H](CO)N1C[C@H](C)[C@@H](CN(C)S(=O)(=O)c2ccc(F)cc2)Oc2cc(C3=CCCCC3)ccc2S1(=O)=O	-28	nt	nt	nt	nt	nt	nt
CC(C)C(OC(=O)CN1C(=O)COc2ccccc21)C(=O)NC1CCCC1 (stereo not given)	-10	6	784*	-7	7	-7	0
Cc1ccc(Cn2c(NCCc3ccccc3)nc3c2c(=O)n(C)c(=O)n3C)cc1	-6	-2	970*	-3	9	-4	1
CC(=O)N1CCN(C(=O)CCN(c2ccccc2)S(=O)(=O)c2ccc(C)cc2)CC1	8	-17	-2	2	-11	-1	nt
CCOc1ccccc1OCC(=O)Nc1cccc(S(=O)(=O)NC2=NCCCCC2)c1	-15	-7	-15	-7	4	-8	nt
CCOC(=O)C1CCN(C(=O)c2cccs2)CC1	nt	-1	-8	-2	1	-2	nt
CCN1C(=O)c2cccc3c(S(=O)(=O)Nc4ccc(OC)cc4OC)ccc1c23	nt	-12	768*	1	4	-1	0
CCn1c(=O)n(CC)c2cc(NC(=O)c3ccccc3Cl)ccc21	9	-3	406*	-1	9	-9	2
COc1ccc(S(=O)(=O)N2CCN(C(=S)NCCc3ccccc3)CC2)cc1	-14	13	-12	-3	9	-3	nt

Bioassay records deposited in PubChem BioAssay by several laboratories.
